In ChEMBL document CHEMBL1130129, “Immunologically specific activation of a cephalosporin derivative of mitomycin C by monoclonal antibody beta-lactamase conjugates” (J Med Chem, 1997):

Columns and labels:
[1] = target: Beta-lactamase (Enterobacter cloacae) (UniProt P05364); test: Determination of kinetic constant (Kcat) for hydrolysis by beta-lactamase from Enterobacter cloacae P99
Procedure, shortened: (§1)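 Purified E. cloacae β-lactamase (0.1 µg/mL) added to prodrug in PBS pH 7.2 containing 12.5 µg/mL bovine serum albumin, 23 °C; β-lactam hydrolysis followed by loss of absorbance at 260 nm. Initial velocities taken from linear portions of absorbance-time plots and used to derive kinetic constants.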

[2] = Ratio of kinetic constants for hydrolysis by beta-lactamase from Enterobacter cloacae P99 (kcat/Km); design: unit not given here; procedure, shortened: as §1

Chain of Beta-lactamase (Enterobacter cloacae) (P05364 21-381 limits assumed): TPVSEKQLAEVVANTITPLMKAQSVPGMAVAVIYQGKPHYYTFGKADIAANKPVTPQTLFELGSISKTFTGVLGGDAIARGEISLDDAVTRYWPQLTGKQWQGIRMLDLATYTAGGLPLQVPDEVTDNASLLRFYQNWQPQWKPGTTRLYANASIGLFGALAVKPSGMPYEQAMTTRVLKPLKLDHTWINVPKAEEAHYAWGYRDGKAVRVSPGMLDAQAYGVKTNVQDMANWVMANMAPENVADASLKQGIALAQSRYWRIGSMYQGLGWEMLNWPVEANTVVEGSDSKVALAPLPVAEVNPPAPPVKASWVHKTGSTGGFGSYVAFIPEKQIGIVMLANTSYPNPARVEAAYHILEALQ

| SMILES | k cat [1] [s⁻¹] | Ratio [2] |
| --- | --- | --- |
| O=C(Cc1ccccc1)N[C@@H]1C(=O)N2C(C(=O)O)=C(COC(=O)Nc3ccc(N(CCCl)CCCl)cc3)CS[C@H]12 | 119 | 17 |
| COc1cccc2c1C(=O)c1c(O)c3c(c(O)c1C2=O)C[C@@](O)(C(=O)CO)C[C@@H]3OC1CC(NC(=O)OCC2=C(C(=O)O)N3C(=O)[C@@H](NC(=O)CCCC(=O)O)[C@H]3SC2)C(O)C(C)O1 (some centres undefined) | – | 2.5 |
| CO[C@@]12[C@H](COC(N)=O)C3=C(C(=O)C(C)=C(NCC4=C(C(=O)O)N5C(=O)[C@@H](NC(=O)Cc6ccccc6)[C@H]5SC4)C3=O)N1C[C@@H]1N[C@@H]12 | 476 | 9.7 |
| O=C(O)CCCC(=O)N[C@@H]1C(=O)N2C(C(=O)O)=C(COC(=O)Nc3ccc(N(CCCl)CCCl)cc3)CS[C@H]12 | 337 | 7.8 |
| CO[C@@]12[C@H](COC(N)=O)C3=C(C(=O)C(C)=C(NCC4=C(C(=O)O)N5C(=O)[C@@H](NC(=O)CCCC(=O)O)[C@H]5SC4)C3=O)N1C[C@@H]1N[C@@H]12 | 248 | 2.1 |
